According to ChEMBL document CHEMBL4038284, “Synthesis of novel quinoline-based 4,5-dihydro-1H-pyrazoles as potential anticancer, antifungal, antibacterial and antiprotozoal agents” (Eur J Med Chem, 2017):
In brackets after ≈: the same amount, converted by molar mass. Activity calls are given as the source filed them. The rule behind the calls is not given here.

How the values were obtained:
[1] = system: K562; assay: Growth inhibition of human K562 cells at 10 uM incubated for 48 hrs by sulforhodamine B assay; format: functional, cell-based
Summary of the method: (§1)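 NCI 60-line panel, single 10 μM dose. Cells were grown in RPMI-1640 with 5% FBS and 2 mM L-glutamine and pre-incubated 24 h before compound addition (DMSO stock). Exposure was 48 h at 37 °C, 5% CO2. Cells were fixed with cold TCA (10% final), stained with 0.4% SRB, bound dye dissolved in 10 mM Tris base, A515 read. Growth was taken relative to time-zero and untreated control plates.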

[2] = system: MDA-MB-231; assay: Growth inhibition of human MDA-MB-231 cells at 10 uM incubated for 48 hrs by sulforhodamine B assay; format: functional, cell-based; summary of the method: as §1
[3] = system: NCI-H23; assay: Growth inhibition of human NCI-H23 cells at 10 uM incubated for 48 hrs by sulforhodamine B assay; format: functional, cell-based; summary of the method: as §1
[4] = system: MOLT-4; assay: Growth inhibition of human MOLT4 cells at 10 uM incubated for 48 hrs by sulforhodamine B assay; format: functional, cell-based; summary of the method: as §1
[5] = system: NCI-H522; assay: Growth inhibition of human NCI-H522 cells at 10 uM incubated for 48 hrs by sulforhodamine B assay; format: functional, cell-based; summary of the method: as §1
[6] = system: SK-OV-3; assay: Growth inhibition of human SKOV3 cells at 10 uM incubated for 48 hrs by sulforhodamine B assay; format: functional, cell-based
Summary of the method: (§2)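 NCI-60 single-dose screen at 10 µM for 48 h. Cells were grown in RPMI-1640 with 5% FBS and 2 mM L-glutamine and preincubated 24 h before compound. Time-zero plates were TCA-fixed at compound addition. After exposure, cells were TCA-fixed, stained with SRB and read at 515 nm. Percentage growth was calculated against time-zero and untreated-control absorbances.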

[7] = system: Hs-578T; assay: Growth inhibition of human Hs578T cells at 10 uM incubated for 48 hrs by sulforhodamine B assay; format: functional, cell-based; summary of the method: as §1
[8] = system: SK-MEL-28; assay: Growth inhibition of human SK-MEL-28 cells at 10 uM incubated for 48 hrs by sulforhodamine B assay; format: functional, cell-based; summary of the method: as §2
[9] = system: T47D; assay: Growth inhibition of human T47D cells at 10 uM incubated for 48 hrs by sulforhodamine B assay; format: functional, cell-based; summary of the method: as §2
[10] = system: HCT-116; assay: Growth inhibition of human HCT116 cells at 10 uM incubated for 48 hrs by sulforhodamine B assay; format: functional, cell-based
Summary of the method: (§3)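 NCI 60-cell-line screen at a single 10 µM dose. Cells in RPMI-1640 with 5% FBS and 2 mM L-glutamine, pre-incubated 24 h, then treated for 48 h at 37 °C. TCA fixation, sulforhodamine B staining, absorbance at 515 nm. Percentage growth calculated against time-zero and untreated controls.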

[11] = system: IGROV-1; assay: Growth inhibition of human IGROV1 cells at 10 uM incubated for 48 hrs by sulforhodamine B assay; format: functional, cell-based; summary of the method: as §1
[12] = system: Candida albicans; assay: Growth inhibition of Candida albicans ATCC 10231 at 15.62 ug/ml incubated for 48 hrs under dark condition by broth microdilution method relative to control; format: functional; conditions: ATCC 10231, 48 h, read-out: GI
Summary of the method: (§4)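 CLSI M27-A3 broth microdilution in RPMI-1640, DMSO ≤1%. Inoculum 1-5 × 10^3 CFU/mL. Incubated 48 h at 30 °C, dark. % inhibition = 100 − (OD405 test − sterility control)/(OD405 growth control − sterility control), with growth and sterility control wells. Triplicate.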

[13] = system: A549; assay: Growth inhibition of human A549/ATCC cells at 10 uM incubated for 48 hrs by sulforhodamine B assay; format: functional, cell-based; summary of the method: as §3
[14] = system: MDA-MB-435; assay: Growth inhibition of human MDA-MB-435 cells at 10 uM incubated for 48 hrs by sulforhodamine B assay; format: functional, cell-based; summary of the method: as §1
[15] = system: Cryptococcus neoformans; assay: Antifungal activity against Cryptococcus neoformans ATCC 32264 incubated for 48 hrs under dark condition by broth microdilution method; format: functional; conditions: ATCC 32264, 48 h
Summary of the method: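 CLSI M27-A3 broth microdilution in RPMI-1640, DMSO ≤1%, compounds at 250-0.98 µg/mL final. Inoculum 1-5 × 10^3 CFU/mL. Incubated 48 h at 30 °C in a moist dark chamber, read at OD405. MIC80 and MIC50 taken from % inhibition dose-response curves (mean ± SEM, triplicate). Amphotericin B was the positive control.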

[16] = system: OVCAR-3; assay: Growth inhibition of human OVCAR3 cells at 10 uM incubated for 48 hrs by sulforhodamine B assay; format: functional, cell-based; summary of the method: as §1
[17] = system: Trypanosoma cruzi; assay: Antitrypanosomal activity against Trypanosoma cruzi Tulahuen intracellular amastigote harboring LacZ infected in human U937 cells after 72 hrs by CPRG/Nonidet reagent based spectrophotometric method; format: functional, cell-based; conditions: U-937, 72 h
Summary of the method: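 U-937 cells at 2.5 × 10^5 cells/mL in RPMI-1640 with 10% serum and 0.1 µg/mL PMA were infected with β-galactosidase-transfected Tulahuen epimastigotes at 5 parasites per cell. Infected cells were exposed to 50, 12.5, 3.125 and 0.78 µg/mL for 72 h. CPRG (100 uM) and 0.1% Nonidet P-40 were added for 3 h, read at 570 nm. EC50 by Probit. Triplicate, at least two experiments; benznidazole as reference.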

[18] = system: UACC-62; assay: Growth inhibition of human UACC62 cells at 10 uM incubated for 48 hrs by sulforhodamine B assay; format: functional, cell-based; summary of the method: as §2
[19] = system: Pseudomonas aeruginosa; assay: Antibacterial activity against Pseudomonas aeruginosa ATCC 27853 after 24 hrs by resazurin dye based microdilution assay; format: functional; conditions: ATCC 27853, 24 h
Summary of the method: (§5)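 MIC taken as the lowest concentration giving visible inhibition and/or by resazurin (1 mg/mL). Gentamicin was the control. Run in duplicate, repeated at least three times.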

[20] = system: CAKI-1; assay: Growth inhibition of human Caki1 cells at 10 uM incubated for 48 hrs by sulforhodamine B assay; format: functional, cell-based; summary of the method: as §3
[21] = system: Escherichia coli; assay: Antibacterial activity against Escherichia coli ATCC 25922 after 24 hrs by resazurin dye based microdilution assay; format: functional; conditions: ATCC 25922, 24 h; summary of the method: as §5
[22] = system: HL-60(TB); assay: Growth inhibition of human HL-60(TB) cells at 10 uM incubated for 48 hrs by sulforhodamine B assay; format: functional, cell-based
Summary of the method: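 NCI 60-line single-dose screen at 10 μM, 48 h. Cells in RPMI-1640 with 5% FBS and 2 mM L-glutamine at 37 °C, 5% CO2. Growth measured by TCA fixation and SRB staining (515 nm), relative to time-zero and untreated control wells.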

[23] = system: NCI-H322M; assay: Growth inhibition of human NCI-H322M cells at 10 uM incubated for 48 hrs by sulforhodamine B assay; format: functional, cell-based; summary of the method: as §1
[24] = system: NCI-H226; assay: Growth inhibition of human NCI-H226 cells at 10 uM incubated for 48 hrs by sulforhodamine B assay; format: functional, cell-based; summary of the method: as §1
[25] = system: Cryptococcus neoformans; assay: Growth inhibition of Cryptococcus neoformans ATCC 32264 at 250 ug/ml incubated for 48 hrs under dark condition by broth microdilution method relative to control; format: functional; conditions: ATCC 32264, 48 h, read-out: GI; summary of the method: as §4
[26] = system: HOP-92; assay: Growth inhibition of human HOP92 cells at 10 uM incubated for 48 hrs by sulforhodamine B assay; format: functional, cell-based; summary of the method: as §1
[27] = system: SF-268; assay: Growth inhibition of human SF268 cells at 10 uM incubated for 48 hrs by sulforhodamine B assay; format: functional, cell-based; summary of the method: as §1
[28] = system: OVCAR-4; assay: Growth inhibition of human OVCAR4 cells at 10 uM incubated for 48 hrs by sulforhodamine B assay; format: functional, cell-based; summary of the method: as §1

SMILES	growth inhibition (GI) [1]	growth inhibition (GI) [2]	growth inhibition (GI) [3]	growth inhibition (GI) [4]	growth inhibition (GI) [5]	growth inhibition (GI) [6]	growth inhibition (GI) [7]	growth inhibition (GI) [8]	growth inhibition (GI) [9]	growth inhibition (GI) [10]	growth inhibition (GI) [11]	inhibition of growth at 15.62 µg/mL [12] [%]	growth inhibition (GI) [13]	growth inhibition (GI) [14]	MIC50 [15] [µg/mL]	MIC80 [15] [µg/mL]	growth inhibition (GI) [16]	EC50 [17] [µg/mL]	growth inhibition (GI) [18]	MIC [19] [µg/mL]	other results
Clc1ccc(C2=NN(c3ccccc3)C(c3cccc(Nc4ccnc5cc(Cl)ccc45)c3)C2)cc1 (configuration not stated)	inactive	inactive	inactive	inactive	inactive	inactive	inactive	inactive	inactive	inactive	inactive	4.29	inactive	inactive	≥ 250	≥ 250	inactive	16.2 (≈ 31.8 µM)	inactive	> 1000	growth inhibition (GI) [20]: inactive; MIC [21]: > 1000 µg/mL; growth inhibition (GI) [22]: inactive; growth inhibition (GI) [23]: inactive; growth inhibition (GI) [24]: inactive; inhibition of growth at 250 µg/mL [25]: 19.8%; growth inhibition (GI) [26]: inactive; growth inhibition (GI) [27]: inactive; growth inhibition (GI) [28]: inactive
Clc1ccc(C2=NN(c3cc(Cl)cc(Cl)c3)C(c3cccc(Nc4ccnc5cc(Cl)ccc45)c3)C2)cc1 (configuration not stated)	inactive	inactive	inactive	inactive	inactive	inactive	inactive	inactive	inactive	inactive	inactive	10.8	inactive	inactive	≥ 250	≥ 250	inactive	19.1 (≈ 33 µM)	inactive	> 1000	growth inhibition (GI) [20]: inactive; MIC [21]: > 1000 µg/mL; growth inhibition (GI) [22]: inactive; growth inhibition (GI) [23]: inactive; growth inhibition (GI) [24]: inactive; inhibition of growth at 250 µg/mL [25]: 8.42%; growth inhibition (GI) [26]: inactive; growth inhibition (GI) [27]: inactive; growth inhibition (GI) [28]: inactive
COc1ccc(C2=NN(c3ccc(Cl)cc3)C(c3cccc(Nc4ccnc5cc(Cl)ccc45)c3)C2)cc1 (configuration not stated)	inactive	inactive	inactive	inactive	inactive	inactive	inactive	inactive	inactive	inactive	inactive	0	inactive	inactive	250 (≈ 463 µM)	≥ 250	inactive	44.6 (≈ 82.6 µM)	inactive	> 1000	growth inhibition (GI) [20]: inactive; MIC [21]: > 1000 µg/mL; growth inhibition (GI) [22]: inactive; growth inhibition (GI) [23]: inactive; growth inhibition (GI) [24]: inactive; inhibition of growth at 250 µg/mL [25]: 58.2%; growth inhibition (GI) [26]: inactive; growth inhibition (GI) [27]: inactive; growth inhibition (GI) [28]: inactive
